The values that follow come from paper PMC6261781 (Cell chemical biology, 2018).

Series [1] deals with HBV. The following applies: ref Takamatsu et al., 2015; cited from earlier work.
Series [2] deals with HIV-1. The conditions noted are these: ref Takamatsu et al., 2015; cited from earlier work.
The subject of series [3] is HIV-1^WT. Put plainly: Anti-HIV-1 MTT assay. It is filed as cell-based. The following applies: read-out: Anti-HIV-1 IC50 against HIV-1^WT, MT-4 cells, mean ± 1 S.D.
A short description of series [4]: in vitro. It is filed as cell-based, human. The following applies: human.
Series [5] relates to MT-4 cells. Put plainly: in vitro. It is filed as cell-based, human. The conditions noted are these: for S.I. with (CC50/IC50^WT): CC50 in MT-4 / IC50 against HIV-1^WT.
For series [6], the system named is HIV-1EFdA^R. The series is described as follows: p24 assay using MT-4 cells. It is filed as cell-based. The following applies: for Activity against HIV-1EFdA^R (in words) / Fold change of IC50 against HIV-1EFdA^R compared with HIV-1^WT: p24 assay, MT-4 cells; for Activity against HIV-1EFdA^R (in words): concentrations up to 1 μM; for IC50: Human immunodeficiency virus 1, MT4, read-out: IC50 against HIV-1EFdA^R. Summed up: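 MT-4 cells (RPMI 1640, 10% FCS, 37°C, 5% CO2) infected with a recombinant HIV-1NL4-3-based clone and cultured 5 days with test compound. Supernatant p24 was measured by chemiluminescent enzyme immunoassay, and signal (cps) was converted to ng/ml against a 2-fold serial-dilution p24 standard curve. Run in triplicate in two or three independent experiments; IC50 was calculated per experiment and averaged.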

The test system of series [7] is HIV-1^K65R. Put plainly: Anti-HIV-1 MTT assay in MT-4 cells. In kind it is cell-based. (Tetrazolium dyes change colour on reduction, which living cells bring about.)
For series [8], the system named is HIV-1^67-75. The series is described as follows: Anti-HIV-1 MTT assay in MT-4 cells. In kind it is cell-based.
For series [9], the system named is HIV-1^M184V. The series is described as follows: Anti-HIV-1 MTT assay in MT-4 cells. In kind it is cell-based.
In series [10] the test system is HIV-1^T215F. The series is described as follows: Anti-HIV-1 MTT assay in MT-4 cells. In kind it is cell-based.
The conditions of series [11]: ref Nakata et al., 2007; cited from earlier work.
The test system of series [12] is HIV-1^M184V. The following applies: ref Kawamoto et al., 2008; Maeda et al., 2014; cited from earlier work.
Series [13] concerns HIV-1 with I142V, T165R, and M184V in RT. The conditions noted are these: ref Kawamoto et al., 2008; cited from earlier work.
The conditions of series [14]: 10-mg single dose in humans; ref Grobler et al., CROI. Abstr. 98, 2016; cited from earlier work.

Counter-ions that a name gives are not always drawn.

`N#C[C@]1(CO)O[C@@H](n2cnc3c(=O)[nH]c(N)nc32)C[C@@H]1O` [CdG, reference compound]: the “Anti-HBV activity (in words)” value in series [1] is reported as “sub nano molar”. For the same molecule, the “Anti-HIV-1 activity (in words)” value in [2] is on record as “sub nano molar”.
`Cc1cn([C@H]2C[C@H](N=[N+]=[N-])[C@@H](CO)O2)c(=O)[nH]c1=O` [AZT, zidovudine, reference compound]: the IC50 (in general, the concentration needed to halve the response being measured) in [3] came out at 0.0374 ± 0.0075 µM. Besides, in series [4], the CC50 (usually the concentration at which the toxic effect on the cells reaches its halfway point) is above 100 µM. Besides, the “S.I. with (CC50/IC50^WT)” value in [5] is on record as > 2,670.
`Nc1ccn([C@H]2C[C@H](O)[C@](CO)(CF)O2)c(=O)n1` [FMdC, 4′-fluoromethyl-2′-deoxycytidine] gave a CC50 in series [4] of 4 µM. In addition, the “S.I. with (CC50/IC50^WT)” value in series [5] was 120.
In the same order, the values of `CC[C@]1(CO)O[C@@H](n2cnc3c(O)nc(N)nc32)C[C@@H]1O` [EtdG, 4′-ethyl-2′-deoxyguanosine] are 47 ± 3.2 µM and 8,390.
For the molecule `C#C[C@]1(CO)O[C@@H](n2cnc3c(=O)[nH]c(N)nc32)C[C@@H]1O` [EdG, 4′-ethynyl-2′-deoxyguanosine], in series [4], half-maximal cytotoxicity (CC50) was put at 7 µM. For the same molecule, in [5], the “S.I. with (CC50/IC50^WT)” value was 4,350. In addition, in [6], the “Activity against HIV-1EFdA^R (in words)” value was “favorable activity”.
Consider `CC(C)OC(=O)OCOP(=O)(CO[C@H](C)Cn1cnc2c(N)ncnc21)OCOC(=O)OC(C)C` [TDF, tenofovir disoproxil fumarate, reference compound], for which, in [3], the IC50 is 0.204 ± 0.127 µM. Besides, half-maximal cytotoxicity in [4] (CC50) was put at 39.4 ± 7.3 µM. Also, the “S.I. with (CC50/IC50^WT)” value in [5] is recorded as 190.
As to `CNc1nc(N)nc2c1ncn2[C@H]1C[C@H](O)[C@](CO)(CF)O1` [FMAMdA, 4′-fluoromethyl-2-amino-N6-methyl-2′-deoxyadenosine], the CC50 in [4] is above 100 µM. The “S.I. with (CC50/IC50^WT)” value in [5] is above 600.
On to `Cc1cn(C2CC(O)C(C#N)(CO)O2)c(=O)[nH]c1=O` (stereo not shown) [CdT, 4′-cyano-2′-deoxythymidine], for which the results for the IC50 in series [3], in series [9] (read-out: Anti-HIV-1 IC50 against HIV-1^M184V) and in [10] (read-out: Anti-HIV-1 IC50 against HIV-1^T215F) were 0.0091 ± 0.0073 µM, 0.0117 ± 0.0024 µM and 0.003 µM, respectively. Also, the “Fold change of IC50 against HIV-1^K65R compared with HIV-1^WT (in parentheses)” value in [7] worked out at 0.2 fold. The “Fold change of IC50 against HIV-1^67-75 compared with HIV-1^WT (in parentheses)” value in series [8] (MT-4 cells, MTT assay) is listed as 0.9 fold. Further, the “Fold change of IC50 against HIV-1^M184V compared with HIV-1^WT (in parentheses)” value in series [9] worked out at 1.3 fold. Also, the “Fold change of IC50 against HIV-1^T215F compared with HIV-1^WT (in parentheses)” value in series [10] was found to be 0.3 fold. Further, the “S.I. with (CC50/IC50^WT)” value in series [5] was > 1,100. In addition, in series [5] (read-out: CC50 in MT-4, MT-4 cells, 7 days of culture), the CC50 is above 10 µM. Moreover, the “Activity against HIV-1EFdA^R (in words)” value in [6] was “favorable activity”.
In [4], `CC[C@]1(CO)O[C@@H](n2cnc3c(N)nc(N)nc32)C[C@@H]1O` [EtAdA, 4′-ethyl-2-amino-2′-deoxyadenosine] came in with a CC50 of 35.9 ± 3.1 µM. Moreover, the “S.I. with (CC50/IC50^WT)” value in series [5] is on record as 4,030.
With `N#C[C@]1(CO)O[C@@H](n2cnc3c(N)nc(N)nc32)C[C@@H]1O` [CAdA, 4′-cyano-2-amino-2′-deoxyadenosine], in [4], the CC50 turned out to be 3.5 ± 1.2 µM. For the same molecule, the “S.I. with (CC50/IC50^WT)” value in [5] is given as 17,500. Also, the “Activity against HIV-1EFdA^R (in words)” value in series [6] was “favorable activity”. Moreover, the “Anti-HBV activity (in words)” value in [1] was “sub nano molar”. In addition, in series [2], the “Anti-HIV-1 activity (in words)” value is “sub nano molar”.
In [4], `C[C@]1(CO)O[C@@H](n2cnc3c(N)nc(N)nc32)C[C@@H]1O` [MAdA, 4′-methyl-2-amino-2′-deoxyadenosine] registered a CC50 of 4 ± 0.3 µM. The “S.I. with (CC50/IC50^WT)” value in [5] amounted to 15.
As to `C#C[C@]1(CO)O[C@@H](n2ccc(N)nc2=O)C[C@@H]1O` [EdC, 4′-ethynyl-2′-deoxycytidine], in series [6], the “Activity against HIV-1EFdA^R (in words)” value is “favorable activity”.
Turning to `C#C[C@]1(COP(=O)(O)OP(=O)(O)OP(=O)(O)O)O[C@@H](n2cnc3c(N)nc(F)nc32)C[C@@H]1O` [EFdA-TP, EFdA-triphosphate], the Intracellular half-life in [11] is given as at least 17 h.
As for `Nc1nc(N)c2ncn([C@H]3C[C@H](O)[C@](CO)(CF)O3)c2n1` [FMAdA, 4′-fluoromethyl-2-amino-2′-deoxyadenosine], the midpoint of cytotoxicity in series [4], the CC50, lay at 22.2 ± 4.1 µM. In addition, the “S.I. with (CC50/IC50^WT)” value in series [5] is given as 7,400.
The like results for `Nc1nc(F)nc2c1ncn2[C@H]1C[C@H](O)[C@](CO)(CF)O1` [FMFdA, 4′-fluoromethyl-2-fluoro-2′-deoxyadenosine] were, in that order, 6.6 ± 0.5 µM and 260.
Consider `Nc1nc(NC2CC2)c2ncn([C@H]3C=C[C@@H](CO)C3)c2n1` [ABC, abacavir, reference compound], for which the IC50 is 0.263 ± 0.0076 µM in series [3] and above 1 µM in series [8] (Human immunodeficiency virus 1, MT4, read-out: IC50 against HIV-1^67-75). The CC50 in series [4] is above 100 µM. Further, the “S.I. with (CC50/IC50^WT)” value in series [5] was above 380.
On to `C[C@]1(CO)O[C@@H](n2cnc3c(O)nc(N)nc32)C[C@@H]1O` [MdG, 4′-methyl-2′-deoxyguanosine], for which, in series [4], the CC50 was found to be 4.6 ± 0.6 µM. Moreover, in [5], the “S.I. with (CC50/IC50^WT)” value came out at 25.
In the case of `C=C[C@]1(CO)O[C@@H](n2cnc3c(N)nc(N)nc32)C[C@@H]1O` [VAdA, 4′-vinyl-2-amino-2′-deoxyadenosine], in series [4], the midpoint of cytotoxicity, the CC50, lay at 20.6 ± 3.2 µM. In addition, the “S.I. with (CC50/IC50^WT)” value in [5] is reported as 4,790. Further, in series [6], the IC50 was 0.804 µM and the “Fold change of IC50 against HIV-1EFdA^R compared with HIV-1^WT” value worked out at 190 fold.
Regarding `C#C[C@]1(CO)O[C@@H](n2cnc3c(N)nc(F)nc32)C[C@@H]1O` [EFdA, 4′-ethynyl-2-fluoro-2′-deoxyadenosine], in series [4], the CC50 was 19.2 ± 6 µM. Moreover, in series [5], the “S.I. with (CC50/IC50^WT)” value was 64,000. In series [6], the IC50 amounted to 0.042 µM, the “Fold change of IC50 against HIV-1EFdA^R compared with HIV-1^WT” value came to 52 fold and the “Activity against HIV-1EFdA^R (in words)” value is “favorable activity”. In addition, in series [12], the “Fold decrease in activity against HIV-1^M184V (previous observation)” value is ~ 6 fold. The “Resistance, fold change compared with HIV-1^WT” value in series [13] is listed as 22 fold. The “Anti-HBV activity (in words)” value in series [1] is listed as “minor anti-HBV activity”. For the same molecule, the “Time with concentrations exceeding projected efficacious concentrations” value in series [14] is “at least 7 days”.
